These results are taken from ChEMBL document CHEMBL4145675, “2-Phenylquinoline S. aureus NorA Efflux Pump Inhibitors: Evaluation of the Importance of Methoxy Group Introduction” (J Med Chem, 2018).

Data set [1] deals with Staphylococcus aureus. Description: Synergistic potentiation of ciprofloxacin-induced antimicrobial activity against wild type Staphylococcus aureus ATCC 25923 at 0.78 to 100 ug/ml by microdilution method based Checkerboard assay. Format: functional, organism-based. A general note: Broth dilution looks for growth in wells or tubes with falling amounts of substance.
Data set [2] has as its target T1, Quinolone resistance protein NorA (Staphylococcus aureus) (UniProt P0A0J7).
T1 sequence (whole entry): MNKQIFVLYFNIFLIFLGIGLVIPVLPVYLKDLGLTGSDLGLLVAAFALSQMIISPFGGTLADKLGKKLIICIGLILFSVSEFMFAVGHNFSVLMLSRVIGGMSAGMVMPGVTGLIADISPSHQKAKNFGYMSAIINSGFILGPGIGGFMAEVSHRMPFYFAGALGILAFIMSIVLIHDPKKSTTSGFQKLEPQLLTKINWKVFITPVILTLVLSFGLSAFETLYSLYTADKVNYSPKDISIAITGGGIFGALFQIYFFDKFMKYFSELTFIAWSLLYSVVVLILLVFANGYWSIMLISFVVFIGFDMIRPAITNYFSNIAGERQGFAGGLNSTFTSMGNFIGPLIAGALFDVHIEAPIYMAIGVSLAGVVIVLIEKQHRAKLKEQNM
Description: Inhibition of NorA in Staphylococcus aureus SA-1199B expressing GrlA A116E mutant assessed as synergistic potentiation of ciprofloxacin-induced antimicrobial activity at 0.78 to 100 ug/ml by microdilution method based Checkerboard assay.

For data set [3], the target named is T1, Quinolone resistance protein NorA (Staphylococcus aureus). Description: Inhibition of NorA in Staphylococcus aureus SA-K2378 assessed as synergistic potentiation of ciprofloxacin-induced antimicrobial activity at 0.78 to 100 ug/ml by microdilution method based Checkerboard assay.
The nature of data set [4]: Cytotoxicity in human HepG2 cells assessed as reduction in cell viability incubated for 24 hrs by ATP bioluminescence assay. Format: cell-based. An outline of the steps: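 Cells were grown to confluence overnight in RPMI 1640 with 10% heat-inactivated fetal calf serum, penicillin and streptomycin. Monolayers were exposed for 24 h at 37 °C to scalar concentrations (0-250 µg/mL). Viability was read by ATP bioluminescence, each concentration in triplicate. CC50 is the concentration reducing cell number by 50% versus untreated controls.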

Data set [5] has as its system Staphylococcus aureus. Description: Antimicrobial activity against Staphylococcus aureus ATCC 25923 by microdilution method. The data set is classed as organism-based. The conditions noted are these: in vivo. In short, it runs like this: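 Broth microdilution MIC per CLSI guidelines. ATCC 25923 is norA wild-type. SA-1199B overexpresses norA and carries an A116E GrlA substitution.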

Data set [6] has as its system Staphylococcus aureus. The data set can be described thus: Antimicrobial activity against mepA deficient Staphylococcus aureus SA-K2885 by microdilution method. Format: organism-based. Conditions: in vivo. An outline of the steps:
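CLSI broth microdilution MIC of the compound alone in norA-deleted strains. SA-K2885 carries empty pALC2073 and SA-K2886 carries pALC2073-mepA (xyl/tetO promoter). 0.05 µg/mL tetracycline was present throughout to induce.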

The subject of data set [7] is Staphylococcus aureus. Description: Induction of membrane depolarization in Staphylococcus aureus SA-1199B expressing wild type norA at 1 to 10 ug/ml incubated for 30 mikns by DiOC2(3) fluorescent probe based cytofluorimetry. Conditions: in vivo. Format: organism-based. An outline of the steps:
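SA-1199B was grown in MHB at 37 °C to OD600 0.6, washed, and diluted to 1×10^6 CFU/mL in filtered PBS. DiOC2(3) was added at 30 µM final, and compound at 1, 5 or 10 µg/mL for 30 min. CCCP 5 µM final served as positive control. Flow cytometry with 488 nm excitation gave a red/green ratio normalized to the DiOC2(3) blank, expressed as % depolarized versus drug-free control.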

The nature of data set [8]: Drug metabolism in mouse liver microsomes assessed as compound oxidation at 50 uM in presence of NADPH regenerating system incubated for 120 mins by UPLC/MS analysis. Format: ADME, microsome. The conditions noted are these: 2 h. An outline of the steps:
(§1)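 1 mg/mL mouse liver microsomes in 0.1 M Tris-HCl pH 7.4 with test compound at 50 µM, DMSO up to ~3%. Preincubated 5 min at 37 °C, then started with NADPH regeneration system. Stopped at 120 min with cold methanol and centrifuged. Supernatant analysed by UPLC/MS (ESI, tandem quadrupole).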

The nature of data set [9]: Drug metabolism in mouse liver microsomes assessed as compound hydroxylation at 50 uM in presence of NADPH regenerating system incubated for 120 mins by UPLC/MS analysis. The data set is classed as ADME, microsome. Conditions: 2 h. An outline of the steps: as §1
Another data set concerns the target CYP3A4 (Homo sapiens, UniProt P08684). Description: (§2) Inhibition of human recombinant CYP3A4 at 10 uM using beetle D-luciferin as substrate by CYP450-Glo assay. Format: ADME. The conditions noted are these: recombinant CYP3A4, probe beetle D-luciferin. In short, it runs like this:
(§3)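 Luminescent P450-Glo assay in which recombinant human CYP3A4 or CYP2D6 converts a beetle D-luciferin derivative to D-luciferin. Compound was tested at 1 and 10 µM.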

The target of a further data set is Cytochrome P450 2D6 (Homo sapiens, UniProt P10635). The data set can be described thus: Inhibition of human recombinant CYP2D6 at 1 uM using beetle D-luciferin as substrate by CYP450-Glo assay. The data set is classed as ADME. Conditions: recombinant enzyme. An outline of the steps: as §3
Chain of Cytochrome P450 2D6 (P10635 whole entry): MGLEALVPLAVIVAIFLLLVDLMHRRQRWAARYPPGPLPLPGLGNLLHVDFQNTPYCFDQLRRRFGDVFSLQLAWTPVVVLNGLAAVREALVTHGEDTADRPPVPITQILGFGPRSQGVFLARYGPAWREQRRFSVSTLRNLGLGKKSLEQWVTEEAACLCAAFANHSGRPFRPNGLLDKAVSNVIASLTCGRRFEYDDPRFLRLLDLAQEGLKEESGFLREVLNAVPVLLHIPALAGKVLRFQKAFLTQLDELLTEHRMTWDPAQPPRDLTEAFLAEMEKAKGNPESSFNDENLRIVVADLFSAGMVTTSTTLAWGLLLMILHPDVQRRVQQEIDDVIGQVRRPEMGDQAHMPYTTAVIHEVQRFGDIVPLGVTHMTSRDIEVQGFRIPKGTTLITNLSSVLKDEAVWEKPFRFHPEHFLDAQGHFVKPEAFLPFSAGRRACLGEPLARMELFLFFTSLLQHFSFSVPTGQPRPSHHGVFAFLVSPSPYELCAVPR
For data set [10], the target named is T1, Quinolone resistance protein NorA (Staphylococcus aureus). Description: Inhibition of NorA in Staphylococcus aureus SA-K2378 assessed as synergistic potentiation of ciprofloxacin-induced antimicrobial activity at 0.78 ug/ml by microdilution method based Checkerboard assay.
Data set [11] is described as follows: Selectivity index, ratio of CC50 for human THP1 cells to inhibition of NorA in Staphylococcus aureus SA-1199B expressing GrlA A116E mutant assessed as minimal potentiating drug concentration causing 8 fold reduction in ciprofloxacin MIC by microdilution method based Checkerboard assay. The conditions noted are these: read-out: Selectivity Index. The data set is classed as toxicity. In short, it runs like this:
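CC50 cells (HepG2 for […], THP-1 for […]) were grown to confluence in RPMI 1640 with 10% FCS, penicillin and streptomycin. They were exposed 24 h at 37 °C to 0–250 µg/mL. Viability was read by ATP bioluminescence, triplicate. CC50 is the concentration reducing cell number 50% versus untreated.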

The nature of data set [12]: Drug metabolism in mouse liver microsomes assessed as compound demethylation at 50 uM in presence of NADPH regenerating system incubated for 120 mins by UPLC/MS analysis. Conditions: 2 h, in the assay text read “hydroxylation and ring opening” for “demethylation”. Format: ADME, microsome. In short, it runs like this: as §1
In general terms: Liver microsomes are a subcellular fraction often used to study metabolism.

The target of another data set is Cytochrome P450 3A4 (Homo sapiens, UniProt P08684). Described as §2. The conditions noted are these: recombinant enzyme, 10 µM. Format: ADME. In short, it runs like this:
as §3

Values after ≈ are worked out from the molar mass of the structure shown. Active and inactive are the calls of the source. The rule behind the calls is not given here.

Chain of Cytochrome P450 3A4 (P08684 whole entry): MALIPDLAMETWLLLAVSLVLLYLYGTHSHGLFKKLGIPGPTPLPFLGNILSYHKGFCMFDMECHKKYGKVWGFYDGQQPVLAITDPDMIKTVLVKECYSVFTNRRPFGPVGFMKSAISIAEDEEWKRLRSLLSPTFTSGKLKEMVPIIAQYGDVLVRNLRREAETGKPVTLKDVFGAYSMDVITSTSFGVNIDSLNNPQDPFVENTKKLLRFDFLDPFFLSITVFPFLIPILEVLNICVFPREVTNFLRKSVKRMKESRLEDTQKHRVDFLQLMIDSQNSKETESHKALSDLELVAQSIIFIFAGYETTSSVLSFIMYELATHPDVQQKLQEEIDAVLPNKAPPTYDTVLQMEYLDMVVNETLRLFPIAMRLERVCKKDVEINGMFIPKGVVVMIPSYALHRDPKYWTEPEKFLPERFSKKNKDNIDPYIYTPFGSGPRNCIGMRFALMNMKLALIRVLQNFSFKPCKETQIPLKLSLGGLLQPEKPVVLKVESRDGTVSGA
Chain of CYP3A4 (P08684 whole entry): as above

For the molecule `CCCOc1ccc(-c2cc(OCCN3CCc4cc(OC)c(OC)cc4C3)c3cc(OC)c(OC)cc3n2)cc1`, the “synergistic potentiation of ciprofloxacin activity” value with Staphylococcus aureus [1] was “Active”. In addition, the inhibition result in data set [2] and in [3] was “Active” throughout. The CC50 at 24 h in data set [4] is 74 mg/L (≈ 132 µM). Moreover, the results for the MIC against Staphylococcus aureus [5] and against Staphylococcus aureus [6] were greater than 100 mg/L and 100 mg/L (≈ 179 µM), respectively. In addition, the Activity result with Staphylococcus aureus [7] is listed as “Dose-dependent effect”. In addition, the Drug metabolism entry in data set [8] and in [9] was “Metabolite_Detected” each time. Also, the inhibition at 10 µM at CYP3A4 was no more than 60%. In addition, at Cytochrome P450 2D6, the “inhibition (INH)” value is recorded as “Not Active”.

Take `CCCOc1ccc(-c2cc(OCCN3CCCCC3)c3cc(OC)ccc3n2)cc1`: the “synergistic potentiation of ciprofloxacin activity” value with Staphylococcus aureus [1] is “Active”. In addition, the inhibition result in data set [2] and in data set [3] was “Active” each time. Moreover, the fold change (FC) in data set [10] is 8. In data set [4], the cytotoxic concentration (CC50) at 24 h is 42 mg/L (≈ 99.9 µM). The figures for the MIC against Staphylococcus aureus [5] and in the data set with Staphylococcus aureus [6] were 50 mg/L (≈ 119 µM) and 12.5 mg/L (≈ 29.7 µM), respectively. In addition, the selectivity ratio in data set [11] is greater than 128. In addition, the Activity result in the data set with Staphylococcus aureus [7] is listed as “Dose-dependent effect”. The Drug metabolism entry in data set [12] is on record as “Metabolite_Detected”. Besides, the “inhibition (INH)” value on Cytochrome P450 3A4 and at Cytochrome P450 2D6 was “Not Active” throughout.

As usually defined, the inhibition is how much of the control response was suppressed. The CC50 is the concentration that lowers cell viability or growth by half.
